Published values gathered from unrelated publications.
Target: NUAK family SNF1-like kinase 2 (NUAK2, Homo sapiens, UniProt Q9H093)
Residues used in one study (Q9H093 1-628): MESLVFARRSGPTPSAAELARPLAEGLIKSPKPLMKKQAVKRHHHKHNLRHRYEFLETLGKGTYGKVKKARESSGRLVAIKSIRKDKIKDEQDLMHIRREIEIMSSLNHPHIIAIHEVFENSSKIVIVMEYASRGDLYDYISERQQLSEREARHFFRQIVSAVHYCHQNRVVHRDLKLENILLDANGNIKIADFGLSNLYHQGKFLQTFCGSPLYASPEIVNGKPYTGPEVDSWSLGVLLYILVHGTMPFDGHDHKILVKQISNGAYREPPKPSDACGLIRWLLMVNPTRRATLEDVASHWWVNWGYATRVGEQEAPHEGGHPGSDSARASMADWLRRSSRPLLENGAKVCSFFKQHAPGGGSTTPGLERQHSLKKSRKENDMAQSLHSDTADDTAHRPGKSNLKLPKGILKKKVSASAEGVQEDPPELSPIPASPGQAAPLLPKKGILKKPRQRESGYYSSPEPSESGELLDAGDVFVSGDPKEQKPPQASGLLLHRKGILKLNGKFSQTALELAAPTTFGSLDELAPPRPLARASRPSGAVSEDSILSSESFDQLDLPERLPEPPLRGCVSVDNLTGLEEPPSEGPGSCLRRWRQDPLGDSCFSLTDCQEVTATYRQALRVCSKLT

Structure (SMILES) | assay | conditions | measurement | value
CC(C)(O)[C@H]1CC[C@H](Nc2ccc3ncc(-c4cccc(C(F)(F)F)c4)n3n2)CC1 | enzyme activity, inhibitor | 1 µM | remaining activity | 84.9%
CN(c1ccnc(CNc2nc(Nc3ccc4c(c3)CC(=O)N4)ncc2C(F)(F)F)n1)S(C)(=O)=O | cell-free assay, competition with immobilised ligand | 1 µM | remaining binding | 7.6%
COc1cc(Cl)c(C(=O)N[C@@H](CN[C@H]2CC[C@@H](N)CC2)Cc2ccc(C#N)cc2)cc1-c1ccc(CN[C@H](C)c2ccc(C)cc2)o1 | enzyme activity, inhibitor | 1 µM | remaining activity | 93%
C#Cc1cccc(Nc2ncnc3cc(OCCOC)c(OCCOC)cc23)c1 | cell-free assay | 0.5 µM | remaining signal | 95.3%
CC(C)(C)c1nc2c(s1)c1nc(N)ncc1c1ccc(NS(=O)(=O)c3c(F)cccc3F)c(F)c12 | enzyme activity, inhibitor, radiometric | 1 µM | remaining activity | 81%
O=C(O)c1cc(-c2ccc(C3CCNCC3)cc2)c2ccc(-c3ccc(C(F)(F)F)cc3)cc2c1 | cell-free assay, competition with immobilised ligand | 1 µM | remaining binding | 100%
CN1CC(Oc2cnc(C#N)cc2-c2ccn3nc(NC(=O)C4CC4)cc3c2)C1 | enzyme activity, inhibitor | 1 µM | inhibition | -8%
CC/C(=N\NC(=O)NCc1cccc(O)c1)c1ccc(O)c(C)c1O | enzyme activity, inhibitor | 0.1 µM | inhibition | 12.5%
O=C(Nc1cnn(-c2csc(C(=O)NC3COC3)c2)c1)Nc1c(F)cccc1Cl | enzyme activity, inhibitor | 5 µM | remaining activity | 97.8%
CC(C)(C)c1nc(-c2cccc(NS(=O)(=O)c3c(F)cccc3F)c2F)c(-c2ccnc(N)n2)s1 | enzyme activity, inhibitor, radiometric | 1 µM | remaining activity | 90%
COc1ccc2c(O[C@@H]3C[C@H]4C(=O)N[C@]5(C(=O)O)CC5/C=C\CCCCC[C@H](NC(=O)OC5CCCC5)C(=O)N4C3)cc(-c3csc(NC(=O)C(C)C)n3)nc2c1C (some centres unmarked) | cell-free assay, competition with immobilised ligand | 1 µM | remaining binding | 91%
N#CCCc1ccc2c(c1)-c1[nH]c3ccc([N+](=O)[O-])cc3c1CC(=O)N2 | cell-free assay | 0.5 µM | remaining signal | 67.6%
Nc1ncnc2occ(-c3ccc(NC(=O)Nc4cc(C(F)(F)F)ccc4F)cc3)c12 | cell-free assay, inhibitor | 20 µM | remaining signal | 30%
O=C1Nc2ccc(Cl)cc2C1=Cc1cc(Cl)c(O)c(Cl)c1 | cell-free assay | 0.5 µM | remaining signal | 78.7%
Cc1ccc(C(=O)Nc2ccc(CN3CCN(C)CC3)c(C(F)(F)F)c2)cc1C#Cc1cnc2cccnn12 | enzyme activity, inhibitor | 23.5 nM | remaining activity | 84%
COc1cc(-c2cn(C3CCc4c(F)cccc4N(CC(F)(F)F)C3=O)nn2)ccc1-n1cnc(C)c1 (centres unmarked) | cell-free assay, competition with immobilised ligand | 1 µM | remaining binding | 100%
O=C(Nc1cnn(-c2csc(C(=O)NC3COC3)c2)c1)Nc1ccccc1Cl | enzyme activity, inhibitor | 5 µM | remaining activity | 99.8%
